MrgX1 allo act = positive allosteric modulators of MrgX1, primary screen, HEK293 cells, Fluo-4 calcium flux; FDSS; hits give high values; B-score at 10 µM; 310,000 tested, 0.63% active;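 active = plate-corrected calcium response at least 3 library SD above typical, normal starting fluorescence, not activating the receptor alone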;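 also: compound read alongside a low EC10 to EC30 dose of BAM8-22 agonist; peak minus trough fluorescence over baseline measured at the second addition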
Target sequence (Q96LB2 whole entry, looked up): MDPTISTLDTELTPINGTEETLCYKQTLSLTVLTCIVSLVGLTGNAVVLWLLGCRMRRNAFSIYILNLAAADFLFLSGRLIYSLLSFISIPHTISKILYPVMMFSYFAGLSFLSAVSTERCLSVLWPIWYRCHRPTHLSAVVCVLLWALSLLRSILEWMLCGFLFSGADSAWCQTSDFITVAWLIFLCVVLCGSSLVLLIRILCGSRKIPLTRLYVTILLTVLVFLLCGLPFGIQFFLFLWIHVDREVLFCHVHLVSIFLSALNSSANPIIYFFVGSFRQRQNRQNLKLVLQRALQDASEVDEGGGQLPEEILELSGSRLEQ
RGS4 inh = RGS4 inhibitors, primary screen, cell-based, HEK293 M3R inducible RGS4, calcium flux; AID 463165, 2010; Regulator of G-protein signaling 4 (Homo sapiens), P49798; 310,000 tested, 0.45% active; B-score at 10 µM; Fluo-4 calcium flux; hits give high values; triggered by carbachol at its EC20;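 active = B-score, a plate-corrected calcium signal, over three deviations above library mean, with baseline fluorescence within five deviations of library mean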;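 also: RGS4 expression induced by doxycycline in cells with stable M3 receptor; B-score is computed from the integrated fluorescence ratio over baseline after carbachol; higher B-score means a larger calcium signal and so more RGS4 inhibition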
Target sequence (P49798 whole entry, looked up): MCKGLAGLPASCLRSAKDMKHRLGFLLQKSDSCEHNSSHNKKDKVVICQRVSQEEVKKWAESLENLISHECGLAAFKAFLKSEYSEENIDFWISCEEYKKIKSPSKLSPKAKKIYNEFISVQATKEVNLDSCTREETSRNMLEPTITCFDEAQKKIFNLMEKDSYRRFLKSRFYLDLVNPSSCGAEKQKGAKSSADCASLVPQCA
MrgX1 antag = antagonists of human MrgX1 receptor, primary screen, HEK293 cells, Fluo-4 calcium flux. BAM8-22 antagonism; hits give low values. 310,000 tested, 1.3% active. B-score at 10 µM. Mas-related G-protein coupled receptor member X1 (Homo sapiens), Q96LB2;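 active = calcium-response B-score plate-corrected more than 3 library SD below zero, starting fluorescence within 5 deviations, no agonist response on first addition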;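 also: peak minus trough fluorescence over baseline after final BAM8-22 challenge near maximal dose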
MrgX1 agonist = agonists of human MrgX1 receptor, primary screen, HEK293 cells, Fluo-4 calcium flux. Mas-related G-protein coupled receptor member X1 (Homo sapiens), Q96LB2. Fluo-4 calcium fluorescence, agonist mode; hits give high values. B-score at 10 µM. 310,000 tested, 0.44% active. AID 588627, 2011;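 active = calcium response B-score plate-corrected fluorescence ratio at least 3 library SD, with starting fluorescence B-score inside 5 SD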
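Material – MrgX1-expressing HEK293 cells · Input – 15,000 cells seeded per well · Dosing – compound as first of three additions · Times – overnight seeding, then 1 h dark dye loading · Measured by – kinetic Fluo-4 NW fluorescence of intracellular calcium · Read-out – B-scored fluorescence response ratio · Benchmarks – positive and negative control wells on each plate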
RGS4 pot = RGS4 potentiators or activators, primary screen, cell-based, HEK293 M3R inducible RGS4, calcium flux. carbachol calcium flux Fluo4; hits give low values. B-score at 10 µM. 310,000 tested, 0.92% active. AID 463111, 2010;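 active = B-score of the integrated calcium signal more than 4 SD below the library mean, with starting fluorescence not abnormally high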;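 also: negative B-score means reduced calcium response which marks RGS4 activation or potentiation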
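Reagent: ECmax carbachol challenge; Test system: M3R-expressing HEK293 line, RGS4 induced by doxycycline; Schedule: overnight RGS4 induction, 30 min dye load 37 °C, 20 min compound RT; Detection: calcium dye Fluo4 fluorescence; Read-out: Agonist-evoked peak-minus-minimum fluorescence over baseline, integrated ratio, B score.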
MrgX1 ant reconf = MrgX1 receptor antagonists, duplicate retest, confirmation, HEK293 cells, Fluo-4 calcium flux; shares compounds with MrgX1 antag; BAM8-22 calcium flux; hits give low values; remaining BAM8-22 calcium response % of control (hits give low values), % at 10 µM; 2,300 tested, 19% active; AID 602420, 2012;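 active = remaining agonist calcium response no higher than 100% minus 3 SD of agonist-only control wells, with starting fluorescence near control levels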;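 also: agonist BAM8-22 given at a near maximal EC90 to ECmax level; peak minus minimum fluorescence divided by baseline after agonist addition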
HEK293 Ca flux = nonspecific calcium signal in parental HEK293, confirmation, counter-screen for MrgX1 antagonist project, parental HEK293 cells, Fluo-4 calcium flux; shares compounds with MrgX1 antag; Fluo-4 calcium fluorescence, FDSS; fluorescence ratio F(max-min)/F0 at 10 µM; 4,000 tested, 2% active; AID 624111, 2012;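 active = duplicate-averaged calcium fluorescence ratio at least three times the standard deviation of buffer wells, a nonspecific response in parental cells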
HEK293 Ca counter = calcium response in parental HEK293 cells, primary screen, counter-screen for MrgX1 allosteric activator project, cell-based, Fluo-4 calcium flux, duplicate; shares compounds with MrgX1 antag; Fluo-4 fluorescence ratio; hits give high values; fluorescence ratio F(max-min)/F0 at 10 µM; 4,000 tested, 0.4% active; AID 624114, 2012;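 active = calcium fluorescence ratio, averaged over duplicates, at least 3 SD of the buffer-well ratio, meaning a nonspecific response in receptor-free cells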;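 also: untransfected parental HEK293 lacking MrgX1 used as counterscreen for MrgX1 allosteric activators; fluorescence change taken during the second addition on a kinetic imager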
HEK293 Ca cntr2 = calcium response in parental HEK293 cells, primary screen, counter-screen for MrgX1 agonist project, cell-based, Fluo-4 calcium flux, duplicate, agonist mode | shares compounds with MrgX1 antag | Fluo-4 calcium fluorescence (FDSS); hits give high values | fluorescence ratio F(max-min)/F0 at 10 µM | 4,000 tested, 8.7% active;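 active = calcium fluorescence ratio at least three times the spread of buffer wells, meaning a non-specific response in parental cells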
The depositor's hits bear a star; i = inactive; nt = no result given. Rows were chosen to be rich in hits. Some 3.5% of all compounds tested hit in one or more screens of this group.

SMILES	MrgX1 allo act	RGS4 inh	MrgX1 antag	MrgX1 agonist	RGS4 pot	MrgX1 ant reconf	HEK293 Ca flux	HEK293 Ca counter	HEK293 Ca cntr2
CCc1cc(=O)[nH]c(SCc2ccc(C)cc2)n1	i	i	-4.69*	i	i	i	i	i	i
CCOC(=O)c1oc2ccccc2c1CSc1nnnn1-c1ccc(OC)cc1	i	i	-7.15*	i	i	i	i	i	i
Cc1cc(C)cc(NC(=O)c2cc(S(=O)(=O)N3CCCC3)cn2C)c1	i	i	-6.91*	i	i	i	i	i	i
CCOC(=O)c1sc(NC(=O)c2ccc(C)o2)nc1C	i	i	-8.05*	i	i	i	i	i	i
O=c1cc(N2CCCCC2)nc2n1CCCS2	i	i	-5.41*	i	i	i	i	i	i
CCOC(=O)C1=C(COC(=O)c2ccccc2OC(F)F)NC(=O)NC1C (centres undefined)	i	i	i	i	i	nt	nt	nt	nt
COc1ccc(N(CC(=O)Nc2cc(OC)ccc2OC)S(C)(=O)=O)cc1	i	i	i	i	i	nt	nt	nt	nt
CC(C)c1nnc(NC(=O)c2nc(S(=O)(=O)Cc3ccccc3)ncc2Cl)s1	i	i	-5.27*	i	i	81.2%*	i	i	i
CCOC(=O)C1CCN(S(=O)(=O)c2ccc3[nH]c(=O)ccc3c2)CC1	i	i	-4.73*	i	i	i	i	i	i
Cc1ccc(CNC(=O)C(=O)NCCC2CCCCN2S(=O)(=O)c2ccccc2)cc1 (centres undefined)	i	i	i	i	i	nt	nt	nt	nt
CS(=O)(=O)c1nsc2nc(=O)c(/C=C3\C=Nc4ccccc43)c(N)n12	i	i	i	i	i	nt	nt	nt	nt
O=C(CCc1nc2ccccc2c(=O)[nH]1)Nc1nnc(SCc2ccc(Cl)cc2)s1	i	i	i	i	i	nt	nt	nt	nt
Cn1c(=O)c2nnn(/N=C(\c3ccccc3)C3CC3)c2n(C)c1=O	i	i	-5.08*	i	i	67.7%*	i	i	i
Cc1ccc(S(=O)(=O)N2CCN(C(=O)c3sccc3-c3ccccc3)CC2)cc1	i	i	-5.4*	i	i	i	i	i	i
CC(=O)Nc1cccc(NC(=O)Nc2cccc(Cl)c2C)c1	i	i	-5.53*	i	i	i	i	i	i
CCOC(=O)C(Cc1cc(C(C)=O)ccc1OC(C)C)C(=O)OCC	i	i	i	i	i	nt	nt	nt	nt
COc1cccc2cc(C(=O)C3=C(O)C(=O)N(c4cc(C)on4)C3c3cccs3)oc12 (centres undefined)	i	i	-5.08*	i	i	i	i	i	i
O=S(=O)(NCC1(N2CCOCC2)CCCCC1)c1ccccc1Cl	i	i	i	i	i	nt	nt	nt	nt
COc1ccc(-c2cn3cc(C)ccc3n2)cc1OC	i	i	i	i	i	nt	nt	nt	nt
CCN(CC)c1ccc(/C=C(/C#N)C(=O)NC(C)C)o1	i	i	i	i	i	nt	nt	nt	nt

Source: PubChem BioAssay
